Data taken from ChEMBL document CHEMBL1777724, “Discovery, design and synthesis of the first reported potent and selective sphingosine-1-phosphate 4 (S1P4) receptor antagonists” (Bioorg Med Chem Lett, 2011).
Activity calls are given as the source filed them. No cut-off for these calls is given here.

Key:
[1] = target: T1, Sphingosine 1-phosphate receptor 4 (Homo sapiens) (UniProt O95977); assay: Antagonist activity at S1P4 receptor in human U2OS cells expressing EDG6-linked GAL4-VP16 transcription factor via TEV protease site/beta-arrestin/TEV protease fusion protein and beta-lactamase reporter gene assessed as beta-lactamase expression up to 25 uM by FRET assay; format: functional, cell-based
T1 sequence (whole entry): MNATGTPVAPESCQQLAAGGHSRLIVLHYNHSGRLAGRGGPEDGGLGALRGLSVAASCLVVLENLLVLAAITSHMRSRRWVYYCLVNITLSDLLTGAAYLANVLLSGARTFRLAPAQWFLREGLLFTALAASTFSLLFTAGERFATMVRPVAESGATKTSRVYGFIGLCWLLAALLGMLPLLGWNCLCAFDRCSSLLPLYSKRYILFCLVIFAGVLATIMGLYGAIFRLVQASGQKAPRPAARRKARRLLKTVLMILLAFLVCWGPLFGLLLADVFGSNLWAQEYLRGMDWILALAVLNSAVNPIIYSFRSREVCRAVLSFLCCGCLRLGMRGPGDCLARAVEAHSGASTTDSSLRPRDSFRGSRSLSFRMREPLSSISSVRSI
Summary of the method: (§1)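 Cells co-express a beta-arrestin/TEV protease fusion protein and a beta-lactamase reporter gene under a UAS response element. Reporter expression was read as FRET of a cleavable, fluorogenic, cell-permeable beta-lactamase substrate. Compounds were tested at concentrations up to 25 μM. IC50 values are the mean of n = 3 determinations.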

[2] = target: T2, Sphingosine 1-phosphate receptor 1 (Homo sapiens, UniProt P21453); assay: Inhibition of S1P1 receptor at 25 uM
T2 sequence (P21453 whole entry): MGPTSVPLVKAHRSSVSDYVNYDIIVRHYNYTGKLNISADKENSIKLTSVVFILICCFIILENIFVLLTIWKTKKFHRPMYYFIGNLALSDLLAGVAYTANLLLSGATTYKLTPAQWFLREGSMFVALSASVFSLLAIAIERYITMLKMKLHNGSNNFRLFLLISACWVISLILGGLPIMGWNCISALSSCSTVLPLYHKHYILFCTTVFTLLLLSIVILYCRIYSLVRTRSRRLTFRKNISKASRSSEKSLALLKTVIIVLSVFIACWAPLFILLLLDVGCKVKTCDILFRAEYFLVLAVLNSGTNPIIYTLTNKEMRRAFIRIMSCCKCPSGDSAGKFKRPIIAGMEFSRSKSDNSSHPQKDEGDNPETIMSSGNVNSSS
Summary of the method: (§2)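 Selectivity counter-screen reported as percentage of inhibition at a single 25 μM concentration, given as the mean of n = 3 determinations.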

[3] = target: T3, Sphingosine 1-phosphate receptor 5 (Homo sapiens, UniProt Q9H228); assay: Inhibition of S1P5 receptor at 25 uM; summary of the method: as §2
T3 sequence (Q9H228 whole entry, the tested form may be a part): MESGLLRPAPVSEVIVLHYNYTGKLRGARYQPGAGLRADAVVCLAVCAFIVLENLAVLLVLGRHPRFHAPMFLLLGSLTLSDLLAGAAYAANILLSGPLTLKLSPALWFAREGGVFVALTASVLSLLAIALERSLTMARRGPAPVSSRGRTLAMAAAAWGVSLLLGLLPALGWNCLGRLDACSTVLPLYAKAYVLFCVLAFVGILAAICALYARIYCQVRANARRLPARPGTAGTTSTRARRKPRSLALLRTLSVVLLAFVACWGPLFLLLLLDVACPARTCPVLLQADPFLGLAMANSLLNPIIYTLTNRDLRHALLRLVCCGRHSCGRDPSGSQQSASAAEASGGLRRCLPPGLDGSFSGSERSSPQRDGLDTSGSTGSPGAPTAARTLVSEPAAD

[4] = target: T4, Sphingosine 1-phosphate receptor 4 (Homo sapiens, UniProt O95977); assay: Antagonist activity at S1P4 receptor in human U2OS cells expressing EDG6-linked GAL4-VP16 transcription factor via TEV protease site/beta-arrestin/TEV protease fusion protein and beta-lactamase reporter gene assessed as beta-lactamase expression by FRET assay; format: functional, cell-based; summary of the method: as §1
T4 sequence (O95977 whole entry): T1 sequence (whole entry)

[5] = target: T5, Sphingosine 1-phosphate receptor 2 (Homo sapiens, UniProt O95136); assay: Inhibition of S1P2 receptor at 25 uM; summary of the method: as §2
T5 sequence (O95136 whole entry): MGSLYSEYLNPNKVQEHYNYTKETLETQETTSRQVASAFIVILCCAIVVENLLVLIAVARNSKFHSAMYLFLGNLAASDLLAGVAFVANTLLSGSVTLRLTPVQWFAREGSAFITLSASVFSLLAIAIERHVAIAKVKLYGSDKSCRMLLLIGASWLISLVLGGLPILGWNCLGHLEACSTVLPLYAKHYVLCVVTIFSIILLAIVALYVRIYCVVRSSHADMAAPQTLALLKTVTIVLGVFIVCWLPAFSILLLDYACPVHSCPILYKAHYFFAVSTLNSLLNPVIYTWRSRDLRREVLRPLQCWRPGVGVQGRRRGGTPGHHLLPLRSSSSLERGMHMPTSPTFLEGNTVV

[6] = target: Sphingosine 1-phosphate receptor 3 (Homo sapiens, UniProt Q99500); assay: Inhibition of S1P3 receptor at 25 uM; summary of the method: as §2
Chain of Sphingosine 1-phosphate receptor 3 (Q99500 whole entry): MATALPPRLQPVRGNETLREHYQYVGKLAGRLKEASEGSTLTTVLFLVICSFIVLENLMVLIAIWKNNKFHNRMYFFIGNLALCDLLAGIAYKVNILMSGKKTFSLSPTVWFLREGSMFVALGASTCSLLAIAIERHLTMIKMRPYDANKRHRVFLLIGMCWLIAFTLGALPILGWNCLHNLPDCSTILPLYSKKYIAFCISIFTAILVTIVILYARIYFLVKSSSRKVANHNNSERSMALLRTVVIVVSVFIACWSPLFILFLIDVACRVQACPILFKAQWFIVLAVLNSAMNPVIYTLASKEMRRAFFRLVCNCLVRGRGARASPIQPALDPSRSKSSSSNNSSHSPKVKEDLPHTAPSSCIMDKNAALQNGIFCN

[7] = target: T3, Sphingosine 1-phosphate receptor 5; assay: Inhibition of S1P5 receptor
[8] = target: T5, Sphingosine 1-phosphate receptor 2; assay: Inhibition of S1P2 receptor
[9] = target: T2, Sphingosine 1-phosphate receptor 1; assay: Inhibition of S1P1 receptor

Cc1cccc(C)c1N(C)C(=O)c1ccc(-c2cc(O)ccc2O)o1
inhibition [1]: inactive

O=C(c1ccc(-c2cc(Cl)ccc2Cl)o1)N1CCc2ccccc21
inhibition [1]: inactive

Cc1ccsc1-c1ccc(C(=O)Nc2c(C)cc(CO)cc2C)o1
inhibition [2]: 80% | inhibition [3]: inactive | IC50 [4]: 34 nM | inhibition [5]: 90% | inhibition [6]: inactive

Cc1cccc(C)c1N(C)C(=O)c1ccc(-c2ccccc2Cl)o1
IC50 [4]: 269 nM

Cc1cccc(Cl)c1NC(=O)c1ccc(-c2cc(Cl)ccc2Cl)o1
IC50 [4]: 169 nM

CC(=O)OCc1cc(C)c(NC(=O)c2ccc(-c3cc(Cl)ccc3Cl)o2)c(C)c1
IC50 [4]: 34 nM

CCc1cccc(C)c1NC(=O)c1ccc(-c2cc(Cl)ccc2Cl)o1
inhibition [2]: inactive | inhibition [3]: 50% | IC50 [4]: 41 nM | inhibition [5]: 50% | inhibition [6]: 55%

Cc1cc(C)c(NC(=O)c2ccc(-c3cc(Cl)ccc3Cl)o2)c(C)c1
IC50 [4]: 63 nM

Cc1cccc(C)c1NC(=O)c1ccc(-c2cc(Cl)ccc2Cl)o1
IC50 [7]: 14000 nM | IC50 [4]: 78 nM

Cc1cc(CN)cc(C)c1NC(=O)c1ccc(-c2cc(Cl)ccc2Cl)o1
IC50 [8]: 3900 nM | IC50 [7]: 5500 nM | inhibition [3]: 90% | IC50 [4]: 25 nM | IC50 [9]: 6400 nM | inhibition [5]: 90% | inhibition [6]: 95%

Cc1cccc(C)c1NC(=O)c1ccc(-c2ccccc2)o1
IC50 [4]: 575 nM

Cc1cccc(C)c1NC(=O)c1ccc(-c2ccsc2)o1
IC50 [4]: 448 nM

Cc1cccc(C)c1NC(=O)c1ccc(-c2c(C)cccc2C)o1
inhibition [1]: inactive

Cc1cccc(C)c1NC(=O)c1ccc(-c2cc(C(F)(F)F)ccc2C(F)(F)F)o1
inhibition [1]: inactive

Cc1cc(O)cc(C)c1NC(=O)c1ccc(-c2cc(Cl)ccc2Cl)o1
IC50 [8]: 2800 nM | IC50 [7]: 3000 nM | IC50 [4]: 58 nM | IC50 [9]: 5300 nM | inhibition [5]: 90%

Cc1cc(C)c(N(C)C(=O)c2ccc(-c3cc(Cl)ccc3Cl)o2)c(C)c1
IC50 [4]: 8100 nM

COc1cc(C)c(NC(=O)c2ccc(-c3cc(Cl)ccc3Cl)o2)c(C)c1
IC50 [8]: 2800 nM | inhibition [2]: 20% | inhibition [3]: 40% | IC50 [4]: 80 nM | inhibition [5]: 70% | inhibition [6]: 30%

Cc1ccsc1-c1ccc(C(=O)Nc2c(C)cc(O)cc2C)o1
inhibition [2]: 75% | inhibition [3]: inactive | IC50 [4]: 46 nM | inhibition [5]: 80% | inhibition [6]: 10%

Cc1cc(-c2ccccc2)cc(C)c1NC(=O)c1ccc(-c2cc(Cl)ccc2Cl)o1
IC50 [4]: 115 nM

Cc1cccc(C)c1NC(=O)c1ccc(-c2cc(F)ccc2F)o1
IC50 [4]: 308 nM

Cc1cccc(C)c1NC(=O)c1ccc(-c2ccc(Cl)s2)o1
IC50 [4]: 515 nM

CCc1cccc(CC)c1NC(=O)c1ccc(-c2cc(Cl)ccc2Cl)o1
inhibition [2]: inactive | inhibition [3]: inactive | IC50 [4]: 89 nM | inhibition [5]: inactive | inhibition [6]: inactive

Cc1cscc1-c1ccc(C(=O)Nc2c(C)cccc2C)o1
IC50 [4]: 286 nM

Cc1cc(CO)cc(C)c1NC(=O)c1ccc(-c2cc(Cl)ccc2Cl)o1
IC50 [8]: 3000 nM | inhibition [2]: 45% | inhibition [3]: 40% | IC50 [4]: 21 nM | inhibition [5]: 85% | inhibition [6]: 60%

Cc1cccc(C)c1NC(=O)c1ccc(-c2cccc(Cl)c2)o1
IC50 [4]: 497 nM

Cc1ccc2ccccc2c1NC(=O)c1ccc(-c2cc(Cl)ccc2Cl)o1
IC50 [4]: 253 nM

Cc1cc(OCCO)cc(C)c1NC(=O)c1ccc(-c2cc(Cl)ccc2Cl)o1
IC50 [8]: 2400 nM | inhibition [2]: 35% | inhibition [3]: 60% | IC50 [4]: 44 nM | inhibition [5]: 90% | inhibition [6]: 70%

Cc1ccc(S(C)(=O)=O)c(C)c1NC(=O)c1ccc(-c2cc(Cl)ccc2Cl)o1
IC50 [4]: 302 nM

Cc1cccc(C)c1NC(=O)c1ccc(-c2ccc(Cl)cc2Cl)o1
IC50 [4]: 2000 nM

Cc1cccc(CO)c1NC(=O)c1ccc(-c2cc(Cl)ccc2Cl)o1
IC50 [4]: 573 nM

Cc1ccc(C)c(NC(=O)c2ccc(-c3cc(Cl)ccc3Cl)o2)c1
IC50 [4]: 165 nM

Cc1cc(OCC(N)=O)cc(C)c1NC(=O)c1ccc(-c2cc(Cl)ccc2Cl)o1
IC50 [4]: 52 nM

Cc1cccc(C)c1N(C)C(=O)c1ccc(-c2ccco2)o1
IC50 [4]: 130 nM

COc1ccc(NC(=O)c2ccc(-c3cc(Cl)ccc3Cl)o2)c(C)c1
IC50 [4]: 589 nM

COc1cccc(OC)c1NC(=O)c1ccc(-c2cc(Cl)ccc2Cl)o1
IC50 [4]: 417 nM

Cc1cc(CN(C)C)cc(C)c1NC(=O)c1ccc(-c2cc(Cl)ccc2Cl)o1
IC50 [4]: 348 nM

CC(C)c1cccc(C(C)C)c1NC(=O)c1ccc(-c2cc(Cl)ccc2Cl)o1
IC50 [4]: 105 nM

CC(=O)NCc1cc(C)c(NC(=O)c2ccc(-c3cc(Cl)ccc3Cl)o2)c(C)c1
IC50 [4]: 94 nM

Cc1cccc(C)c1NC(=O)c1ccc(-c2cccs2)o1
IC50 [4]: 118 nM

O=C(Nc1c(F)cccc1F)c1ccc(-c2cc(Cl)ccc2Cl)o1
IC50 [4]: 6400 nM

Cc1ccc(C)c(-c2ccc(C(=O)Nc3c(C)cccc3C)o2)c1
IC50 [4]: 64 nM

COc1ccc(OC)c(-c2ccc(C(=O)N(C)c3c(C)cccc3C)o2)c1
IC50 [4]: 513 nM

Cc1ccsc1-c1ccc(C(=O)Nc2c(C)cccc2C)o1
IC50 [8]: 2600 nM | inhibition [2]: 95% | inhibition [3]: 40% | IC50 [4]: 93 nM | inhibition [6]: 20%

COc1ccc(C)c(NC(=O)c2ccc(-c3cc(Cl)ccc3Cl)o2)c1
IC50 [4]: 931 nM

COc1cccc(C)c1NC(=O)c1ccc(-c2cc(Cl)ccc2Cl)o1
IC50 [4]: 163 nM
